From ChEMBL document CHEMBL3745677, “Discovery of 6-(4-{[5-Cyclopropyl-3-(2,6-dichlorophenyl)isoxazol-4-yl]methoxy}piperidin-1-yl)-1-methyl-1H-indole-3-carboxylic Acid: A Novel FXR Agonist for the Treatment of Dyslipidemia” (J Med Chem, 2015)

Legend:
[1] = AUC (0 to 24 hrs) in Sprague-Dawley rat at 1 mg/kg, iv by LC-MS/MS analysis; type: ADME, organism-based; parameters: dose 1 mg/kg, time < 24 hr, route intravenous; details: in vivo
Procedure, shortened: (§1)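 Sprague Dawley rats, Beagle dogs and Cynomolgus monkeys were dosed IV at 1 mg/kg (rat, dog) or 0.91 mpk (monkey) in 5% Solutol/5% EtOH in saline. Oral/nasogastric dosing was 3 mpk in 1.0% CMC/0.25% PS80/0.05% antifoam in purified water. Samples were processed to plasma and analysed by LC-MS/MS; values are mean ± SD, N=2-3.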

[2] = Tmax in Sprague-Dawley rat at 3 mg/kg, po by LC-MS/MS analysis; type: ADME, organism-based; details: in vivo
Procedure, shortened: (§2)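 Oral/nasogastric dosing at 3 mpk in 1.0% CMC/0.25% PS80/0.05% antifoam in purified water. Plasma samples collected and analyzed by LC-MS/MS; parameters reported as mean ± SD, N=2-3.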

Rattus norvegicus [3] = assay: Antidyslipidemic activity in ZDF rat assessed as HDL level at 10 mg/kg cotreated with 0.3 mg/kg rosiglitazone for 9 days by FPLC analysis (reference value: 48.3 mg/dL); type: functional, Zucker
[4] = Volume of distribution at steady state in Sprague-Dawley rat at 1 mg/kg, iv by LC-MS/MS analysis; type: ADME, organism-based; details: in vivo, read-out: Vdss
Procedure, shortened: (§3)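 Intravenous dose given in 5% Solutol / 5% EtOH in saline (1 mg/kg rat and dog, 0.91 mpk monkey). Plasma samples collected and analyzed by LC-MS/MS; parameters reported as mean ± SD, N=2-3.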

[5] = Clearance in Sprague-Dawley rat at 1 mg/kg, iv by LC-MS/MS analysis; type: ADME, organism-based; details: in vivo; procedure, shortened: as §1
Mus musculus [6] = assay: Antidyslipidemic activity in western-diet fed mouse expressing LDL-receptor (-/-) assessed as decrease in total cholesterol level at 10 mg/kg qd for a week administered via gavage […]; type: functional; details: po
Procedure, shortened: (§4)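 Male LDLR null mice, six per group, were gavaged once daily for one week with compound (in situ sodium salt) or vehicle (5% Solutol, 5% EtOH, 1% wt/v CMC) at 5 mL/kg. On day 7 they were bled by cardiac puncture under CO2 anaesthesia. Serum cholesterol and triglycerides were measured enzymatically on a clinical chemistry analyser (mean ± SD, n=6). ED50 was obtained by nonlinear regression.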

[7] = Tmax in beagle dog at 3 mg/kg, po by LC-MS/MS analysis; type: ADME, organism-based, Canis lupus familiaris; details: in vivo; procedure, shortened: as §2
[8] = AUC (0 to 24 hrs) in Sprague-Dawley rat at 3 mg/kg, po by LC-MS/MS analysis; type: ADME, organism-based; parameters: time < 24 hr, dose 3 mg/kg, route oral; details: in vivo; procedure, shortened: as §1
[9] = Half life in human at 75 to 600 mg; type: ADME, organism-based; details: in vivo
Procedure, shortened: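 Healthy subjects (two cohorts of 9) received single oral doses in a double-blind, placebo-controlled, 2-cohort, 3-period dose-escalation study at one site. Doses covered 5 to 600 mg. Half-life was taken as the mean over the 75–600 mg range.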

Mus musculus [10] = assay: Antidyslipidemic activity in western-diet fed mouse expressing LDL-receptor (-/-) assessed as decrease in total cholesterol level at 3 mg/kg qd for a week administered via gavage […]; type: functional; details: po; procedure, shortened: as §4
Rattus norvegicus [11] = assay: Antidyslipidemic activity in ZDF rat assessed as HDL level at 3 mg/kg for 9 days by FPLC analysis (reference value: 48.3 mg/dL); type: functional, Zucker
[12] = Initial plasma concentration in cynomolgus monkey at 0.91 mg/kg, iv by LC-MS/MS analysis; type: ADME, organism-based, Macaca fascicularis; procedure, shortened: as §3
[13] = Fraction unbound in human plasma; type: ADME, cell-free
Rattus norvegicus [14] = assay: Antidyslipidemic activity in ZDF rat assessed as HDL level at 30 mg/kg for 9 days by FPLC analysis (reference value: 48.3 mg/dL); type: functional, Zucker
[15] = Terminal half life in Sprague-Dawley rat at 3 mg/kg, po by LC-MS/MS analysis; type: ADME, organism-based; details: in vivo, read-out: beta t1/2 (converted); procedure, shortened: as §2
Mus musculus [16] = assay: Antidyslipidemic activity in western-diet fed mouse expressing LDL-receptor (-/-) assessed as decrease in total cholesterol level at 1 mg/kg qd for a week administered via gavage […]; type: functional; details: po; procedure, shortened: as §4

## Cn1cc(C(=O)O)c2ccc(N3CCC(OCc4c(-c5c(Cl)cccc5Cl)noc4C4CC4)CC3)cc21 [TERN-101]
[1]
  AUC(0-t) at 24 h: 577 ng·h/mL
[2]
  Tmax: 1.08 h
Rattus norvegicus [3]
  Activity: 95 mg/dL
[4]
  Vd: 1.24 L/kg
[5]
  clearance: 30 mL/min/kg
Mus musculus [6]
  inhibition in vivo at 10 mg/kg: 80%
[7]
  Tmax: 0.75 h
[8]
  AUC(0-t) at 24 h: 365 ng·h/mL
[9]
  half-life: 16.9 h
Mus musculus [10]
  inhibition in vivo at 3 mg/kg: 57%
Rattus norvegicus [11]
  Activity: 62.5 mg/dL
[12]
  C0: 4220 ng/mL
[13]
  fraction unbound: 0.032
Rattus norvegicus [14]
  Activity: 94 mg/dL
[15]
  half-life: 2 h
Mus musculus [16]
  inhibition in vivo at 1 mg/kg: 37%
